Reference: PMC2871064 (Cancer research, 2010)
Where two headings read alike, the source gives them in different places.

How the values were obtained:
A375 xenografts = assay: Tissue distribution in mice bearing A375 xenografts; assay type: in vivo, NCr^nu/nu mice; details: A375 xenograft mice; for Tissue distribution: Blood: tail vein
How it was run: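 Male athymic NCr nu/nu mice received 0.25 mL of cells (8 × 10⁶/mL in 1:1 D-PBS-glucose-pyruvate/Matrigel) into the right hind flank. Tumours were used at 100–500 mm³ (~21 days). Tail-vein bolus of ~74 KBq tracer in 0.05 mL; n = 5 per time point. Mice were killed by CO₂ at 1, 4 and 24 h. Organs and tumour were weighed wet and gamma-counted; results are %ID/g, mean ± SD.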

SK-MEL-3 tumors = assay: Effect of [^131I]MIP-1145 on SK-MEL-3 tumor growth and survival; assay type: in vivo, athymic nude mice; details: multiple doses, 25 MBq or 2.5 GBq/m^2
[1] = Pharmacokinetics and gamma camera imaging in cynomolgus monkeys; assay type: in vivo
How it was run: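 Four cynomolgus monkeys (2 female, 2 male), Telazol-anaesthetised, received 185 MBq radiotracer iv without thyroid blockade. Serial anterior/posterior gamma-camera imaging was performed. Blood was drawn at 5, 30, 60, 120 and 360 min and at 24, 48 and 72 h. Urine was pooled over 0–6, 6–24, 24–48 and 48–72 h. Analysis was non-compartmental, with CL = dose/AUC and Vss = MRT × CL.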

[2] = Projected human dosimetry extrapolated from cynomolgus monkey scintigraphy; assay type: in vivo, cynomolgus monkeys
How it was run: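 Regions of interest (total body, lung, kidney, thyroid, eye) were drawn on anterior/posterior monkey images at each time point. Uptake was normalised to % total body dose, with the first pre-voiding image set as 100%. Time integrals went into OLINDA/EXM: adult male phantom, 4.8 h bladder voiding interval, unit-density sphere model for eye. The intestine margin is referenced to a 45 Gy limit at 4.7 GBq/70 kg.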

[3] = Monte Carlo simulation of radiation dose to human eye substructures; details: human projection
B16F10 xenografts = details: cited from earlier work
[4] = both, cynomolgus monkey, blood, iv, 185 MBq
[5] = at anticipated human dose 4.7 GBq/70 kg patient
[6] = extrapolated from cynomolgus monkeys

CCN(CC)CCNC(=O)c1cc(I)c(NC(=O)c2ccc(F)cc2)cc1OC [[^131I]MIP-1145, N-(2-diethylamino-ethyl)-4-(4-fluoro-benzamido)-5-iodo-2-methoxy-benzamide]
Tissue distribution: Large Intestine (A375 xenografts; 4 hours): 13.81 ± 5.14 %ID/g | Tissue distribution: Liver (A375 xenografts; 4 hours): 4.30 ± 0.45 %ID/g | Tissue distribution: Lungs (A375 xenografts; 4 hours): 7.24 ± 1.31 %ID/g | Tissue distribution: Skeletal Muscle (A375 xenografts; 4 hours): 0.58 ± 0.12 %ID/g | Tissue distribution: Small Intestine (A375 xenografts; 4 hours): 12.44 ± 2.02 %ID/g | Tissue distribution: Spleen (A375 xenografts; 4 hours): 2.57 ± 0.51 %ID/g | Tissue distribution: Stomach (A375 xenografts; 4 hours): 4.57 ± 1.77 %ID/g | Tissue distribution: Testes (A375 xenografts; 4 hours): 0.90 ± 0.13 %ID/g | Tissue distribution: Tumor (A375 xenografts; 4 hours): 1.19 ± 0.07 %ID/g | Tissue distribution: Blood (A375 xenografts; 4 hours post-injection): 0.26 ± 0.04 %ID/g | Tissue distribution: Adipose (A375 xenografts; 24 hours): 0.13 ± 0.12 %ID/g | Tissue distribution: Bone (A375 xenografts; 24 hours): 0.03 ± 0.02 %ID/g | Tissue distribution: Brain (A375 xenografts; 24 hours): 0.01 ± 0.00 %ID/g | Tissue distribution: Heart (A375 xenografts; 24 hours): 0.02 ± 0.02 %ID/g | Tissue distribution: Kidneys (A375 xenografts; 24 hours): 0.21 ± 0.08 %ID/g | Tissue distribution: Large Intestine (A375 xenografts; 24 hours): 1.35 ± 0.36 %ID/g | Tissue distribution: Liver (A375 xenografts; 24 hours): 0.32 ± 0.06 %ID/g | Tissue distribution: Lungs (A375 xenografts; 24 hours): 0.37 ± 0.15 %ID/g | Tissue distribution: Skeletal Muscle (A375 xenografts; 24 hours): 0.02 ± 0.01 %ID/g | Tissue distribution: Small Intestine (A375 xenografts; 24 hours): 0.59 ± 0.24 %ID/g | Tissue distribution: Spleen (A375 xenografts; 24 hours): 0.15 ± 0.20 %ID/g | Tissue distribution: Stomach (A375 xenografts; 24 hours): 0.67 ± 0.27 %ID/g | Tissue distribution: Testes (A375 xenografts; 24 hours): 0.16 ± 0.05 %ID/g | Tissue distribution: Tumor (A375 xenografts; 24 hours): 0.04 ± 0.02 %ID/g | Tissue distribution: Blood (A375 xenografts; 24 hours post-injection): 0.04 ± 0.02 %ID/g | Duration of response (SK-MEL-3 tumors): over 125 days | MRT [1, 4]: 47 ± 5 h | Vd [1, 4]: 19 ± 3 L | clearance [1, 4]: 6.67 mL/min | Injected dose recovered in the urine ([1]; cynomolgus monkeys, by 72 hours post-injection): 28% | Margin of lower large intestine dose below the allowable exposure limit of 45 Gy [2, 5]: 3.3 times | Radiation absorbed dose to the lower large intestine [2, 5]: 13.3 Gy | Radiation dose to the eye [2, 5]: 6.1 Gy | Effective Dose [2, 6]: 1.40E+00 ± 6.30E-01 mGy/MBq | Effective Dose Equivalent [2, 6]: 9.20E-01 ± 3.70E-01 mGy/MBq | Projected human organ radiation absorbed dose: Brain [2, 6]: 7.00E-02 ± 1.50E-02 mGy/MBq | Projected human organ radiation absorbed dose: Breasts [2, 6]: 6.40E-02 ± 1.40E-02 mGy/MBq | Projected human organ radiation absorbed dose: Eyes [2, 6]: 1.30E+00 ± 6.70E-01 mGy/MBq | Projected human organ radiation absorbed dose: Gallbladder Wall [2, 6]: 1.20E-01 ± 1.90E-02 mGy/MBq | Projected human organ radiation absorbed dose: Heart Wall [2, 6]: 8.00E-02 ± 1.80E-02 mGy/MBq | Projected human organ radiation absorbed dose: Kidneys [2, 6]: 1.10E-01 ± 7.70E-02 mGy/MBq | Projected human organ radiation absorbed dose: Liver [2, 6]: 8.60E-02 ± 1.70E-02 mGy/MBq | Projected human organ radiation absorbed dose: Lungs [2, 6]: 6.70E-02 ± 2.00E-02 mGy/MBq | Projected human organ radiation absorbed dose: Muscle [2, 6]: 8.80E-02 ± 1.60E-02 mGy/MBq | Projected human organ radiation absorbed dose: Osteogenic Cells [2, 6]: 1.60E-01 ± 3.30E-02 mGy/MBq | Projected human organ radiation absorbed dose: Ovaries [2, 6]: 2.00E-01 ± 1.90E-02 mGy/MBq | Projected human organ radiation absorbed dose: Pancreas [2, 6]: 9.20E-02 ± 1.90E-02 mGy/MBq | Projected human organ radiation absorbed dose: Red Marrow [2, 6]: 8.70E-02 ± 1.40E-02 mGy/MBq | Projected human organ radiation absorbed dose: Skin [2, 6]: 6.60E-02 ± 1.40E-02 mGy/MBq | Projected human organ radiation absorbed dose: Small Intestine [2, 6]: 3.40E-01 ± 1.80E-02 mGy/MBq | Projected human organ radiation absorbed dose: Spleen [2, 6]: 8.50E-02 ± 1.80E-02 mGy/MBq | Projected human organ radiation absorbed dose: Stomach Wall [2, 6]: 9.80E-02 ± 1.80E-02 mGy/MBq | Projected human organ radiation absorbed dose: Testes [2, 6]: 8.60E-02 ± 1.60E-02 mGy/MBq | Projected human organ radiation absorbed dose: Thymus [2, 6]: 7.80E-02 ± 1.70E-02 mGy/MBq | Projected human organ radiation absorbed dose: Uterus [2, 6]: 1.50E-01 ± 1.80E-02 mGy/MBq | Projected human radiation absorbed dose: Total Body [2, 6]: 1.00E-01 ± 1.60E-02 mGy/MBq | Projected human organ radiation absorbed dose: Adrenals ([2]; extrapolated from cynomolgus monkeys, adult male phantom): 8.50E-02 ± 1.80E-02 mGy/MBq | Projected human organ radiation absorbed dose: Urinary Bladder Wall ([2]; extrapolated from cynomolgus monkeys, 4.8 hour voiding interval): 6.20E-01 ± 4.10E-02 mGy/MBq | Projected human organ radiation absorbed dose: LLI Wall ([2]; extrapolated from cynomolgus monkeys, lower large intestine): 2.80E+00 ± 1.80E-02 mGy/MBq | Projected human organ radiation absorbed dose: ULI Wall ([2]; extrapolated from cynomolgus monkeys, upper large intestine): 1.10E+00 ± 1.50E-02 mGy/MBq | Projected human organ radiation absorbed dose: Thyroid ([2]; extrapolated from cynomolgus monkeys, without thyroid blockade): 1.80E+01 ± 1.30E+01 mGy/MBq | Therapeutic dose supported as safe for administration ([2]; human projection, dose-limiting organ lower large intestine): up to 16.2 GBq | Projected human radiation absorbed dose: all other organs ([2]; organs other than thyroid, large intestine and eyes): 0.064-1.1 mGy/MBq | Administered activity needed to reach the lens TD5/5 of 10 Gy for cataracts [3]: 7.7 GBq | Administered activity needed to reach the retina TD5/5 of 45 Gy for retinopathy [3]: 20.8 GBq | Tumor uptake (B16F10 xenografts; specific activity 55.5 GBq/mmol): 9.28 ± 2.24 %ID/g | Tumor uptake (B16F10 xenografts; specific activity 55.5 TBq/mmol): 10.17 ± 1.81 %ID/g
